Assay results of several laboratories.
Target: Phosphatidylinositol 4,5-bisphosphate 3-kinase catalytic subunit delta isoform (PIK3CD, Homo sapiens, UniProt O00329)
Sequence (O00329 1-1044, as in one of the studies): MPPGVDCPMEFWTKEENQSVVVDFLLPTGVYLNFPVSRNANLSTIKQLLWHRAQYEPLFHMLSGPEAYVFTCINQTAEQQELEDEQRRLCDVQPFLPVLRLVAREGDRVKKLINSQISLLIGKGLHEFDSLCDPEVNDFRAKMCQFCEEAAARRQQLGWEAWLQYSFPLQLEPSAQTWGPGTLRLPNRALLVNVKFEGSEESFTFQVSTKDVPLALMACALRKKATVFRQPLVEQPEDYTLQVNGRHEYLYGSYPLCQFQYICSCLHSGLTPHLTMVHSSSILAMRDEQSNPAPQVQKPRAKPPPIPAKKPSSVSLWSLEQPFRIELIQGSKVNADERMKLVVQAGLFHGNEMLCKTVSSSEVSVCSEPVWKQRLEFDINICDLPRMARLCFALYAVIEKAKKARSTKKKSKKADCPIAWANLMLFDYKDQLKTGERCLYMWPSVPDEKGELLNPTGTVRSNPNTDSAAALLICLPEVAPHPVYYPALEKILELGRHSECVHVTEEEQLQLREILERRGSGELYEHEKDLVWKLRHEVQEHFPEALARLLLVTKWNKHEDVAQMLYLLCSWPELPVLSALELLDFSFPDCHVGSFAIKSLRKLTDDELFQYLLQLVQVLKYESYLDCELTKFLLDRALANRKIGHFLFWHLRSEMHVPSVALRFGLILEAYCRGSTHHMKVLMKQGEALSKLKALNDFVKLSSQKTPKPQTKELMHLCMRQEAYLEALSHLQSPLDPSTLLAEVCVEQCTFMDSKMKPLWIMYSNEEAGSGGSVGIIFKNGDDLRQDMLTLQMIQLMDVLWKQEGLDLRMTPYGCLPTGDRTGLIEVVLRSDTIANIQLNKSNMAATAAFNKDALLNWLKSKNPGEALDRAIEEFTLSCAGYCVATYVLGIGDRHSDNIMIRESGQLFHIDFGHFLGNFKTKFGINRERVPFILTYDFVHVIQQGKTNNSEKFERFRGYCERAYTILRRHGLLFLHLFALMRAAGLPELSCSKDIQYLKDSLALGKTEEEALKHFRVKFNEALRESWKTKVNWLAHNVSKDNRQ

Compound | assay | setting | remaining binding [%]
CN(C)c1ncc(F)c(-c2cnn3ncccc23)n1 | binding | 1 µM | 98
CCOCCn1cc(C(=O)Nc2ccc(-n3nc(-c4cccnc4)cc3C(F)(F)F)cn2)ccc1=O | cell-free assay, competition with immobilised ligand | 1 µM | 100
CC1CCCN1c1nccc(-c2cnn3ncccc23)n1 (centres unmarked) | binding | 1 µM | 100
O=C(c1ccc(Nc2ncc(Cl)c(-c3ccc(Cl)s3)n2)cc1)N1CCC(N2CCCC2)CC1 | binding, competition with immobilised ligand | 1 µM | 100
O=C(NCC1CCOCC1)c1n[nH]cc1NC(=O)c1c(F)cccc1F | binding, competition with immobilised ligand | 1 µM | 87
CNC(=O)Nc1ccc2c(c1)[C@@]1(CC2)OC(=O)N(CC(=O)N(Cc2ccc(F)cc2)[C@@H](C)C(F)(F)F)C1=O | cell-free assay, competition with immobilised ligand | 1 µM | 100
CCN1CCN(Cc2ccc(C(=O)Nc3ccc(C)c(Oc4ccc5c(c4)CC(=O)N5)c3)cc2C(F)(F)F)CC1 | binding, competition with immobilised ligand | 1 µM | 100
N[C@H]1CCN(c2nccc(-c3cnn4ncccc34)n2)C1 | binding | 1 µM | 100
c1cncc(-c2cccc(Nc3nccc(NC4CCCCC4)n3)c2)c1 | binding, competition with immobilised ligand | 10 µM | 88
CNC(=O)[C@@H]1CC[C@@H](n2c(-c3ccc4cnccc4c3)nc3ccc(C(=O)NCc4cccc(C(N)=O)c4)cc32)C1 | binding, competition with immobilised ligand | 1 µM | 100
Cc1cnc(Nc2ccc(C(=O)N3CCC(N4CCCC4)CC3)cc2)nc1-c1cc2ccccc2s1 | binding, competition with immobilised ligand | 1 µM | 90
C[C@@H]1CCN(c2nccc(-c3cnn4ncccc34)n2)C1 | binding | 1 µM | 100
Cc1cc(NC(=O)c2cccc(S(F)(F)(F)(F)F)c2)cc(-n2ccn3nc(-c4cccnc4)cc23)c1 | cell-free assay, competition with immobilised ligand | 1 µM | 100
CN(C)c1nccc(-c2cnn3ncccc23)n1 | binding | 1 µM | 85
CCc1ccccc1C(=O)Nc1n[nH]c2c(C)c(F)c(C3C(C#N)=C(C)N(C)C(C)=C3C#N)cc12 | cell-free assay, competition with immobilised ligand | 1 µM | 90
CN(c1nccc(-c2cnn3ncccc23)n1)C1CC1 | binding | 1 µM | 100
Cc1nc(N2CC[C@@H](O)C2)ncc1-c1cc(C(F)(F)F)cc2[nH]ncc12 | cell-free assay, competition with immobilised ligand | 1 µM | 72
COc1cnc(Nc2cccc(S(N)(=O)=O)c2)nc1N1CCN(c2ccccc2)C(=O)C1 | binding, competition with immobilised ligand | 1 µM | 47
CSc1cccnc1N1CCN(Cc2nc3ccccc3[nH]2)CC1 | cell-free assay, competition with immobilised ligand | 1 µM | 100
O=C(NCCCN1CCOCC1)c1ccc(Nc2ncc(Cl)c(-c3ccc(Cl)s3)n2)cc1 | binding, competition with immobilised ligand | 1 µM | 100
